Data reported in ChEMBL document CHEMBL2157876, “Identification of a 2-phenyl-substituted octahydrobenzo[f]quinoline as a dopamine D₃ receptor-selective full agonist ligand” (Bioorg Med Chem, 2012).

Columns and labels:
[1] = Displacement of [3H]-SCH-23390 from dopamine D1 like receptor in pig striatal homogenates after 30 mins by scintillation counting; type: tissue-based, Sus scrofa
[2] = Displacement of [3H]-N-methylspiperone from dopamine D2 like receptor in pig striatal homogenates after 30 mins by scintillation counting; type: tissue-based, Sus scrofa
[3] = organism: Sus scrofa; experiment: Selectivity ratio of Ki for dopamine D2 like receptor in pig striatal homogenates to Ki for dopamine D1 like receptor in pig striatal homogenates; type: tissue-based
In short: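 Porcine striatal homogenate in 50 mM HEPES, 4 mM MgCl2, pH 7.4. […] D2-like sites labelled with 0.2–0.4 nM [3H]N-methylspiperone plus 50 nM ketanserin to block 5-HT2A. Nonspecific binding with 5 µM (+)-butaclamol. 30 min at 37 °C, filtration, scintillation counting. Ki by Cheng-Prusoff from IC50. At least three experiments.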

[4] = biological target: D(1A) dopamine receptor (Homo sapiens, UniProt P21728); experiment: Displacement of [3H]-SCH-23390 from human dopamine D1 receptor expressed in HEK293 cells after 30 mins by scintillation counting; type: cell-based
[5] = biological target: T1, D(3) dopamine receptor (Homo sapiens, UniProt P35462); experiment: Displacement of [3H]-N-methylspiperone from human dopamine D3 receptor expressed in HEK293 cells after 30 mins by scintillation counting; type: cell-based
[6] = organism: Homo sapiens; experiment: Selectivity ratio of Ki for human dopamine D3 receptor to Ki for human dopamine D2long receptor
In short: (§1)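 Membranes from HEK293 cells transiently expressing human receptors: D1 at ~2840 fmol/mg, D2Long at ~2500 fmol/mg, D3 at ~1980 fmol/mg. Buffer 50 mM Tris, 4 mM MgCl2, pH 7.4. […] 5 µM (+)-butaclamol for nonspecific binding. 30 min at 37 °C, filtration, scintillation.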

[7] = biological target: D(2) dopamine receptor (Homo sapiens, UniProt P14416); experiment: Displacement of [3H]-N-methylspiperone from human dopamine D2long receptor expressed in HEK293 cells after 30 mins by scintillation counting; type: cell-based
[8] = biological target: T1, D(3) dopamine receptor; experiment: Agonist activity at dopamine D3 receptor in human U2OS-D3 cells assessed as EA-tagged beta-arrestin translocation after 1.5 hrs by luminescence based beta-galactosidase assay relative to dopamine; type: functional, cell-based
[9] = organism: Homo sapiens; experiment: Selectivity ratio of Ki for human dopamine D3 receptor to Ki for human dopamine D1 receptor; in short: as §1

T1 sequence (P35462 whole entry): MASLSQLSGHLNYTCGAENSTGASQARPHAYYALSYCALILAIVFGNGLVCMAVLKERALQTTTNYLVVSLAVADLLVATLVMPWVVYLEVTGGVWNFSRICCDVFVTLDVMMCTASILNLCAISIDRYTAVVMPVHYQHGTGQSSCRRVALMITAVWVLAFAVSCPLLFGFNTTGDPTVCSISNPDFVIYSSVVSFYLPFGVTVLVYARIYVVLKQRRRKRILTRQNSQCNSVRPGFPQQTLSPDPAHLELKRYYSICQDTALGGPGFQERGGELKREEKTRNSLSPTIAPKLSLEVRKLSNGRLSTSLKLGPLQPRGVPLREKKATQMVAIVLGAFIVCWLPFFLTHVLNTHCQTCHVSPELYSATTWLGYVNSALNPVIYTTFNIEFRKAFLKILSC
Sequence of D(1A) dopamine receptor (P21728 whole entry): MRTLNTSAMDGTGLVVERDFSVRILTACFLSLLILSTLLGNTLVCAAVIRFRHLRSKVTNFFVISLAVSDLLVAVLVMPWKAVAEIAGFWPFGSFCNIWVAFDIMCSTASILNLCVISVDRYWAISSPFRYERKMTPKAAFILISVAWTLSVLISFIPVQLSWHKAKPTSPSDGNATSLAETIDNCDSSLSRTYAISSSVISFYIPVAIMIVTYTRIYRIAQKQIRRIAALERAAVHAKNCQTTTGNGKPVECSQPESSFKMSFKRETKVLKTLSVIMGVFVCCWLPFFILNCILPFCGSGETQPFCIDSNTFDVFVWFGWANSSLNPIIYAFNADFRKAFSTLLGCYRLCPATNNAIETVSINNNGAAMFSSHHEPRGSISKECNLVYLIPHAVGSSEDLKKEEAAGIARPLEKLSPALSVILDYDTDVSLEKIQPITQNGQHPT
Sequence of D(2) dopamine receptor (P14416 whole entry): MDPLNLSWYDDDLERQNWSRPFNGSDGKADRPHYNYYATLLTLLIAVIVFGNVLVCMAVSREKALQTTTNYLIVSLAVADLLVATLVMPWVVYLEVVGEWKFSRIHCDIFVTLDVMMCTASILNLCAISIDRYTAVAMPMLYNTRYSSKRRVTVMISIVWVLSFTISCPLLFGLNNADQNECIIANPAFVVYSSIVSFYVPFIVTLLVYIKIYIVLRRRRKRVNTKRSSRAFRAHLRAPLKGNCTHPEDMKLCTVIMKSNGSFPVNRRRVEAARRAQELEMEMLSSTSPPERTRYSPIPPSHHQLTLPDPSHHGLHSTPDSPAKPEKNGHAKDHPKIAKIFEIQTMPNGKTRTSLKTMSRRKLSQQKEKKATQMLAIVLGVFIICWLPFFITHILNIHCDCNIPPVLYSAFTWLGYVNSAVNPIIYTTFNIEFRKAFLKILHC

Row | Structure (SMILES) | Ki [1] | Ki [2] | Ratio Ki [3] | Ki [4] | Ki [5] | Ratio Ki [6] | Ki [7] | Emax [8] | Ratio Ki [9]
1 | Cc1ccc([C@H]2CN[C@@H]3CCc4cc(O)c(O)cc4[C@H]3C2)cc1 (racemic) | 810 nM | 56 nM | 14 | – | – | – | – | – | –
2 | CN1CCc2cc(Cl)c(O)cc2[C@@H](c2ccccc2)C1.O=C(O)/C(O)=C(/O)C(=O)O | 0.31 nM | – | – | – | – | – | – | – | –
3 | Oc1ccc2c(c1O)C[C@@H](c1ccccc1)[C@@H]1CCNC[C@@H]21 | 8.2 nM | 180 nM | – | 47 nM | 210 nM | – | – | – | –
4 | Oc1cc2c(cc1O)[C@H]1c3ccccc3CN[C@@H]1CC2 (relative stereo) [DIHYDREXIDINE] | – | 200 nM | – | – | – | – | – | – | –
5 | Oc1cc2c(cc1O)[C@H]1C[C@@H](c3ccccc3)CN[C@@H]1CC2 (racemic) | 930 nM | 30 nM | 31 | – | – | – | – | – | –
6 | Oc1ccc([C@H]2CN[C@@H]3CCc4cc(O)c(O)cc4[C@H]3C2)cc1 (racemic) | 490 nM | 14 nM | 34 | 550 nM | 50 nM | 10 | 490 nM | – | –
7 | Oc1cc2c(cc1O)[C@H]1C[C@@H](c3ccc(C(F)(F)F)cc3)CN[C@@H]1CC2 (racemic) | 2370 nM | 150 nM | 16 | – | – | – | – | – | –
8 | CCCN1C[C@H](c2ccc(O)cc2)C[C@@H]2c3cc(O)c(O)cc3CC[C@H]21 (relative stereo) | 630 nM | 10 nM | 61 | 921 nM | – | 145 | – | 103% | 840
9 | Oc1cccc([C@H]2CN[C@@H]3CCc4cc(O)c(O)cc4[C@H]3C2)c1 (racemic) | 580 nM | 29 nM | 20 | – | – | – | – | – | –
